Data on two compounds can be found in ChEMBL document CHEMBL4627345, “Anti-inflammatory effect and inhibition of nitric oxide production by targeting COXs and iNOS enzymes with the 1,2-diphenylbenzimidazole pharmacophore” (Bioorg Med Chem, 2020).

Structures are written as SMILES. Calls of active or inactive are those of the source. The rule behind the calls is not given here.

Data set [1] is described as follows: Cytotoxicity against mouse RAW264.7 cells assessed as cell viability at 500 uM measured after 24 hrs by MTT assay relative to control. The data set is classed as cell-based. To be noted: read-out: Activity. A digest of the protocol: (§1)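 RAW 264.7 murine macrophages grown in RPMI-1640 with 10% heat-inactivated FBS at 37 °C, 5% CO2. Cells seeded at 4 x10^4 per well and exposed 24 h to 0–500 µM compound (DMSO 0.2% final). Medium replaced with 0.5 mg/mL MTT for 4 h, formazan dissolved in isopropanol, absorbance read at 570 nm. Triplicates in three independent experiments.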

Data set [2] is described as follows: Cytotoxicity against mouse RAW264.7 cells assessed as cell viability at 100 uM measured after 24 hrs by MTT assay relative to control. The data set is classed as cell-based. The note with it: read-out: Activity. A digest of the protocol: as §1
(In general: Tetrazolium assays rely on reduction of a dye to a coloured formazan, in cell work by metabolically active cells.)

The target in data set [3] is T1, Prostaglandin G/H synthase 1 (Bos taurus) (UniProt O62664).
T1 sequence (whole entry): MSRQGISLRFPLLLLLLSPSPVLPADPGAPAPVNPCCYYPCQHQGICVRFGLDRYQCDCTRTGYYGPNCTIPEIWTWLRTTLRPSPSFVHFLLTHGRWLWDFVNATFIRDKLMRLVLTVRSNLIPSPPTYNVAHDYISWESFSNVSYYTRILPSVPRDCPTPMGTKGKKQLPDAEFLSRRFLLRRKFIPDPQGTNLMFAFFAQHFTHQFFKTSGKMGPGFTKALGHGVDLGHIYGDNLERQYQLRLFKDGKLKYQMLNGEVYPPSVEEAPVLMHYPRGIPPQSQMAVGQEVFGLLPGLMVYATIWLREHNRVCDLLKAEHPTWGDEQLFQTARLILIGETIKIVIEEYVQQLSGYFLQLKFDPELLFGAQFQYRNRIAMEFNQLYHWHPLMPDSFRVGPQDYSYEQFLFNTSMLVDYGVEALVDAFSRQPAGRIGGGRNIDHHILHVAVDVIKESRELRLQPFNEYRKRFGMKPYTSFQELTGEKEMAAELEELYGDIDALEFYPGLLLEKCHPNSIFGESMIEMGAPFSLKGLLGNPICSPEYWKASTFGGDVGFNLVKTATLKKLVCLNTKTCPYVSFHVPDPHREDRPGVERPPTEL
The experiment in a line: Inhibition of bovine COX1 at 100 uM using arachidonic acid as substrate preincubated for 5 mins followed by substrate addition and measured after 5 mins by […]-based fluorescence assay relative to control. The method, boiled down: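 Bovine COX-1 preincubated 5 min in buffer with compound (100 µM) or SC-560 as reference. ADHP and arachidonic acid then added, and resorufin fluorescence read after 5 min (ex 530–540 / em 585–595 nm). Resorufin arises from ADHP reacting with the COX-derived PGG2.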

The nature of data set [4]: Selectivity index, ratio of inhibition of human recombinant COX-2 at 100 uM to inhibition of bovine COX-1 at 100 uM. The method, boiled down: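 SI is COX-2/COX-1 activity ratio. Percent inhibition at 100 µM: human recombinant COX-2 (15 min preincubation) and bovine COX-1 (5 min preincubation). Fluorometric ADHP/arachidonic acid read-out after 5 min.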
The target in data set [5] is T2, Prostaglandin G/H synthase 2 (Homo sapiens, UniProt P35354).
T2 sequence (P35354 whole entry): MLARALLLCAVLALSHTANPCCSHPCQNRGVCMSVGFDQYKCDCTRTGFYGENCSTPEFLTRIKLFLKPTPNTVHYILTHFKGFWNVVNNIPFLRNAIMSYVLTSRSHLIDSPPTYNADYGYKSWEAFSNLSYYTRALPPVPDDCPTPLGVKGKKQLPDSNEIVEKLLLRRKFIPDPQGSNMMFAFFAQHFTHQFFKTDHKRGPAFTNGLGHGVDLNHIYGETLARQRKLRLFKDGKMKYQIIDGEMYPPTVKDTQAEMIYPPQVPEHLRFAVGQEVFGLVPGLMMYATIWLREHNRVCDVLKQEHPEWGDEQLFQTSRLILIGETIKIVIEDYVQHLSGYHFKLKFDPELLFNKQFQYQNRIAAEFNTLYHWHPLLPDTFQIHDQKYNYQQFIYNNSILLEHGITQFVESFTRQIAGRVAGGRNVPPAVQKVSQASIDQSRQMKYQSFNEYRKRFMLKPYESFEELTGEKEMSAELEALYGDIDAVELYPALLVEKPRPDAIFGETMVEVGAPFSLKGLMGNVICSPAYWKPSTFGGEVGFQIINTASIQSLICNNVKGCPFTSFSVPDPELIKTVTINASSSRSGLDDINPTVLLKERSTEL
Kind of data set: Inhibition of human recombinant COX-2 using arachidonic acid as substrate preincubated for 15 mins followed by substrate addition and measured after 5 mins by […]-based fluorescence assay. The method, boiled down: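 Human recombinant COX-2 preincubated 15 min in buffer with compound (100 µM) or DuP-697 as reference. ADHP and arachidonic acid then added, and resorufin fluorescence read after 5 min (ex 530–540 / em 585–595 nm).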

In data set [6] the target is T3, Nitric oxide synthase, inducible (Mus musculus) (UniProt P29477).
T3 sequence (whole entry): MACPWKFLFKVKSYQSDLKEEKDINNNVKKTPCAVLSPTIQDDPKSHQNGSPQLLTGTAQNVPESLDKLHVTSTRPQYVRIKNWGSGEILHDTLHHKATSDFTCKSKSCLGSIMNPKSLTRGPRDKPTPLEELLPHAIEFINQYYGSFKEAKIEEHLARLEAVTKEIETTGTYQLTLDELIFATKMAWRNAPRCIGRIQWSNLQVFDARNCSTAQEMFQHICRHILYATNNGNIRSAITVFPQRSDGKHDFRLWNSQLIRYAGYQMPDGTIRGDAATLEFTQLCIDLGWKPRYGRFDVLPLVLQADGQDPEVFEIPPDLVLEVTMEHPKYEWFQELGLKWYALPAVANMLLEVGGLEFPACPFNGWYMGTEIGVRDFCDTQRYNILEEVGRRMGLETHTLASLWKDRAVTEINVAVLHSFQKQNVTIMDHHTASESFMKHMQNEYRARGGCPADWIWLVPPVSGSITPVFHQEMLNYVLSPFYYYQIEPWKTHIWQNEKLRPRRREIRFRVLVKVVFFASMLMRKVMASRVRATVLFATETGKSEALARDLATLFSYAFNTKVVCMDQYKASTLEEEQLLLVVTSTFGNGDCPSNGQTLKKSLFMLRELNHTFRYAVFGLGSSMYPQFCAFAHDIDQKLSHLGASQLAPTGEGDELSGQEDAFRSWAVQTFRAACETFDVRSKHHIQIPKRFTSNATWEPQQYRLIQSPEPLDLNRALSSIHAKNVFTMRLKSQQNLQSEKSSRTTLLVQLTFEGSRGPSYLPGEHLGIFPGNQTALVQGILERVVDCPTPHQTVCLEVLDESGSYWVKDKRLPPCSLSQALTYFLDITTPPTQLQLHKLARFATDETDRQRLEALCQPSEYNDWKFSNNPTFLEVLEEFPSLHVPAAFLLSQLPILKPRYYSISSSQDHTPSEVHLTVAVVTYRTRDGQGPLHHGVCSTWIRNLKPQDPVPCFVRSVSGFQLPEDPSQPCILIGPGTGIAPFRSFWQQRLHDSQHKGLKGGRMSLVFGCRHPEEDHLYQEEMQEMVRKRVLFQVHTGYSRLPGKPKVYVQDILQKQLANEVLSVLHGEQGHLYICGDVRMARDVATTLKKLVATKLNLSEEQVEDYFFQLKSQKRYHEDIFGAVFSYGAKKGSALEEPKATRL
Kind of data set: Inhibition of iNOS in mouse macrophages assessed as reduction in LPS-induced nitric oxide production at 50 uM incubated for overnight by griess assay relative to control. A digest of the protocol:
(§2)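 Murine macrophages seeded at 4 x10^4 per well with compound at 50 or 100 µM, with or without LPS (100 ng/mL), overnight under standard conditions. Supernatant mixed 1:1 with Griess reagent and read at 570 nm. Nitrite quantified from a NaNO2 standard curve. Triplicates in three independent experiments.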
Background: Griess reagent forms a coloured azo dye with nitrite.

Data set [7] concerns the target T3, Nitric oxide synthase, inducible (Mus musculus). The experiment in a line: Inhibition of iNOS in mouse macrophages assessed as reduction in LPS-induced nitric oxide production at 100 uM incubated for overnight by griess assay relative to control. A digest of the protocol: as §2
The subject of data set [8] is Rattus norvegicus. The experiment in a line: Antiinflammatory activity in Wistar rat assessed as inhibition of carrageenan-induced paw edema formation at 100 mg/kg, po administered 1 hr before carrageenan stimulation and measured after up to 6 hrs relative to control. The data set is classed as functional. The method, boiled down:
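Male Wistar rats (250–300 g), N = 5 per group, dosed orally 1 h before 0.1 mL of 1% carrageenan in physiological saline was injected into the right paw. Paw volume was read by plethysmometer at 0, 1, 2, 3, 4, 5 and 6 h. Edema was taken as the right-minus-left paw volume difference. % inhibition = (untreated − treated)/untreated × 100 at each time point.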

A word on the inhibition: it is the share of the control response that was lost under treatment. A word on the IC50: it is the point on the concentration scale where inhibition reaches its midpoint. For `Nc1ccc(-c2nc3ccccc3n2-c2ccc(N)cc2)cc1`, the viability at 24 h, 500 µM in data set [1] was at least 80%. Also, the viability at 24 h, 100 µM in data set [2] is above 90%. Also, the inhibition in data set [3] is 29.7%; in data set [6], 42.5%; in data set [7], 44.1%. Also, in data set [4], the Selectivity Index worked out at 1.55. For the same compound, the IC50 in data set [5] came to 173 µM. Also, the inhibition result in data set [8] was “Active”.
Regarding `Nc1ccc(-n2c(-c3ccc(Cl)cc3)nc3ccccc32)cc1`, in data set [1], the viability at 24 h, 500 µM was at least 80%. Further, the viability at 24 h, 100 µM in data set [2] is above 90%. Further, the values for the inhibition in data set [3], in data set [6] and in data set [7] were 39%, 24.9% and 52.2%, respectively. Besides, the Selectivity Index in data set [4] came out at 1.15. Also, in data set [5], the IC50 was 193 µM. Further, in data set [8], the inhibition result was “Active”.
